The assay concerns the target Tyrosine-protein kinase BTK (Homo sapiens, UniProt Q06187). Put plainly: Inhibition of Btk (unknown origin) after 1 hr by HTRF assay. The procedure, abridged: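 Recombinant kinases tested by HTRF KinEase protocol. Enzyme preincubated with inhibitor for a fixed 10 min. IC50 values are means of duplicates.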
A general note: Time-resolved FRET reads energy transfer from a long-lived donor to a nearby acceptor.
Sequence of Tyrosine-protein kinase BTK (Q06187 whole entry): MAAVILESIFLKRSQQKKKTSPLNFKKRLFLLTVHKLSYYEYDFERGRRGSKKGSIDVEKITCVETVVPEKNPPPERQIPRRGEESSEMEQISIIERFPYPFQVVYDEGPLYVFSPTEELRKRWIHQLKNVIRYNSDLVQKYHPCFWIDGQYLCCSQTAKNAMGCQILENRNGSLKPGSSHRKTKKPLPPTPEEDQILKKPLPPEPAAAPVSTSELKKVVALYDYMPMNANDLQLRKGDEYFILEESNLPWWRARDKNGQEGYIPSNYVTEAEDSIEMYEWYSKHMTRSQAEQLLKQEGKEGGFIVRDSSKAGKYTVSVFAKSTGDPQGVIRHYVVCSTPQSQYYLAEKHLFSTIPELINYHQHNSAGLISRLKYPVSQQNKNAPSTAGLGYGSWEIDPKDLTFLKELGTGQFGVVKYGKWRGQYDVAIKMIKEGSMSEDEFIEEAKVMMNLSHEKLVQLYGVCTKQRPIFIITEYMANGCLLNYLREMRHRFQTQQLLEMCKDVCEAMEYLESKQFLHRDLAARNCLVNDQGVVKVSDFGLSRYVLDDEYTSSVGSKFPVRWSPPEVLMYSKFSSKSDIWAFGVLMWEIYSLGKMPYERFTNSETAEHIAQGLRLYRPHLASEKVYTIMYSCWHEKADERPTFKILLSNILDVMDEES
The IC50 is the midpoint of a concentration-inhibition curve. The low end stands for higher potency, the high end for lower potency. `Cc1ccc(NC(=O)c2cccc(C(F)(F)F)c2)cc1C(=O)Nc1cnc(Nc2cccc(C(F)(F)F)c2)nc1` registered an IC50 of 304 nM.
Regarding `Nc1cccc(Nc2ncc(NC(=O)c3cccc(NC(=O)c4cccc(C(F)(F)F)c4)c3)cn2)c1`, the IC50 turned out to be 233 nM.
For `Cc1ccc(NC(=O)c2cccc(Cl)c2)cc1C(=O)Nc1cnc(Nc2cccc(N)c2)nc1`, the midpoint of inhibition, the IC50, lay at 20 nM.
The figure for `Cc1ccc(NC(=O)c2cccc(C(F)(F)F)c2)cc1C(=O)Nc1cnc(Nc2ccccc2)nc1` is 133 nM; for `Cc1ccc(NC(=O)/C=C/c2ccccc2)cc1C(=O)Nc1cnc(Nc2cccc(N)c2)nc1` it is 24 nM.
As for `Cc1ccc(NC(=O)c2cccc(C(F)(F)F)c2)cc1C(=O)Nc1cnc(NC2CC2)nc1`, the IC50 was determined as 2150 nM.
Compound `C=CC(=O)Nc1cccc(Nc2ncc(NC(=O)c3cc(NC(=O)c4cccc(F)c4)ccc3C)cn2)c1` had a half-maximal inhibitory concentration (IC50) of 48 nM.
Then `Cc1ccc(NC(=O)c2cccc(N(C)C)c2)cc1C(=O)Nc1cnc(Nc2cccc(N)c2)nc1`, with 47 nM; and `CCNc1ncc(NC(=O)c2cc(NC(=O)c3cccc(C(F)(F)F)c3)ccc2C)cn1`, with 1110 nM.
The figure for `Cc1ccc(NC(=O)c2ccc3ccccc3c2)cc1C(=O)Nc1cnc(Nc2cccc(N)c2)nc1` is 39 nM; for `Cc1ccc(NC(=O)c2cccc(C(F)(F)F)c2)cc1C(=O)Nc1cnc(Nc2cccc(N)c2)nc1` it is 14 nM; for `Cc1ccc(NC(=O)Nc2cccc(C(F)(F)F)c2)cc1C(=O)Nc1cnc(Nc2cccc(N)c2)nc1` it is 63 nM.
In turn, `C=CC(=O)Nc1cccc(Nc2ncc(NC(=O)c3cc(NC(=O)c4ccc5ccccc5c4)ccc3C)cn2)c1` yielded a 50% inhibitory concentration (IC50) of 22 nM.
Turning to `C=CC(=O)Nc1cccc(Nc2ncc(NC(=O)c3cc(NC(=O)c4ccc(Cl)c(C(F)(F)F)c4)ccc3C)cn2)c1`, the IC50 turned out to be 11 nM.
In the case of `Cc1ccc(NC(=O)c2cccc(C(F)(F)F)c2)cc1C(=O)Nc1cnc(Nc2cccc(NC(=O)CCN(C)C)c2)nc1`, half-maximal inhibition (IC50) required 14 nM.
Compound `Cc1ccc(NC(=O)c2ccc(Cl)c(C(F)(F)F)c2)cc1C(=O)Nc1cnc(Nc2cccc(N)c2)nc1` had an IC50 of 9 nM.
Then `C=CS(=O)(=O)Nc1cccc(Nc2ncc(NC(=O)c3cc(NC(=O)c4cccc(C(F)(F)F)c4)ccc3C)cn2)c1`, with 16 nM; and `Nc1cccc(Nc2ncc(NC(=O)c3cc(NC(=O)c4cccc(C(F)(F)F)c4)ccc3Cl)cn2)c1`, with 11 nM; and `Cc1ccc(NC(=O)c2cccc(C(F)(F)F)c2)cc1C(=O)Nc1cnc(N)nc1`, with 3420 nM.
Take `Cc1ccc(NC(=O)c2ccc(C(F)(F)F)cc2)cc1C(=O)Nc1cnc(Nc2cccc(N)c2)nc1`: the half-maximal inhibitory concentration (IC50) stood at 25 nM.
`CCC(=O)Nc1ccc(C)c(C(=O)Nc2cnc(Nc3cccc(N)c3)nc2)c1`: half-maximal inhibition (IC50) required 8560 nM.
In the case of `Cc1ccc(NC(=O)c2cccc(C(F)(F)F)c2)cc1C(=O)Nc1cnc(Nc2cccc(NC(=O)CCl)c2)nc1`, the half-maximal inhibitory concentration (IC50) was 15 nM.
`Cc1ccc(NC(=O)c2cc(Cl)cc(C(F)(F)F)c2)cc1C(=O)Nc1cnc(Nc2cccc(N)c2)nc1`: the IC50 came out at 18 nM.
Take `Cc1ccc(NC(=O)c2cccc(C(F)(F)F)c2)cc1C(=O)Nc1cnc(Nc2cccc(NC(=O)Cn3sc4ccccc4c3=O)c2)nc1`: the midpoint of inhibition, the IC50, lay at 18 nM.
In the case of `COc1cccc(Nc2ncc(NC(=O)c3cc(NC(=O)c4cccc(C(F)(F)F)c4)ccc3C)cn2)c1`, the IC50 is 53 nM.
Compound `C=CC(=O)N(C(=O)C=C)c1cccc(Nc2ncc(NC(=O)c3cc(NC(=O)c4cccc(C(F)(F)F)c4)ccc3C)cn2)c1` showed a 50% inhibitory concentration (IC50) of 208 nM.
With `Cc1ccc(NC(=O)c2cccc(F)c2)cc1C(=O)Nc1cnc(Nc2cccc(N)c2)nc1`, the IC50 was found to be 166 nM.
`Cc1ccc(NC(=O)c2cccc(C(F)(F)F)c2)cc1C(=O)Nc1cnc(Nc2ccc(N)cc2)nc1` had an IC50 of 8 nM.
Then `C/C=C/C(=O)Nc1cccc(Nc2ncc(NC(=O)c3cc(NC(=O)c4cccc(C(F)(F)F)c4)ccc3C)cn2)c1`, with 36 nM; and `Cc1ccc(NC(=O)c2cccc(C(F)(F)F)c2)cc1C(=O)Nc1cnc(Nc2cccc(F)c2)nc1`, with 52 nM.

The record behind these values is ChEMBL document CHEMBL3286193, “Discovery of a series of 2,5-diaminopyrimidine covalent irreversible inhibitors of Bruton's tyrosine kinase with in vivo antitumor activity” (J Med Chem, 2014).
